ChEMBL document CHEMBL1129651, “3-Phenyl-substituted imidazo[1,5-alpha]quinoxalin-4-ones and imidazo[1,5-alpha]quinoxaline ureas that have high affinity at the GABAA/benzodiazepine receptor complex” (J Med Chem, 1996)

Columns and labels:
[1] = target: GABA-A receptor; anion channel; experiment: Binding affinity against benzodiazepine receptor (BzR) in rat cortical membranes determined by competition experiments with radiolabeled [3H]flunitrazepam (Fnz); type: cell membranes
[2] = target: GABA-A receptor; anion channel (Rattus norvegicus) (UniProt O09028+P15431+P18506+P18508+P19969+P20236+P23574+P23576+P28471+P28473+P30191+P62813+P63079+P63138+Q91ZM7+Q9ES14)
[3] = organism: Mus musculus; experiment: Compound was tested for ethanol potentiation expressed as the loss of traction response (muscle relaxation); type: functional
Procedure, shortened: (§1)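 Male CF-1 mice given 50% aqueous ethanol orally (7.5 mL/kg) plus test compound sc in 0.25% aqueous methyl cellulose (10 mL/kg). Tested 30 min later. Traction: hindlimb placed on wire within 10 s when suspended by forepaws. Righting: rolls onto feet within 10 s when released on its back. Six mice per dose; ED50s determined.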

[4] = test system: Rattus norvegicus; experiment: Ability to antagonize metrazole-induced seizures (clonic and tonic) in rats after intraperitoneal injection; conditions: ip
[5] = organism: Mus musculus; experiment: Compound was tested for ethanol potentiation expressed as loss of righting reflex (anesthesia); type: functional; procedure, shortened: as §1
[6] = organism: Mus musculus; experiment: Antagonism of benzodiazepine traction in mice; type: functional
Procedure, shortened: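 Male CF-1 mice given triazolam 1 mg/kg ip together with test compound ip, starting at 100 mg/kg, in 0.25% aqueous methyl cellulose. Dose-response run on 0.5 log scale. Loss of traction scored 15 min later. Absence of the expected loss marks antagonism. ED50 taken from lower doses.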

[7] = organism: Mus musculus; experiment: Acute electroshock physical dependence activity (drug MA50/V122 MA50); type: functional
Procedure, shortened: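 Male CF-1 mice, 10/group, dosed sc twice daily for 3 days (0800, then 2 times that dose at 1600). Flumazenil 2.5 mg/kg iv in 5% aqueous N,N-dimethylacetamide given 24 h after the last dose. 5 min later electroshock seizure threshold estimated by up-down method (0.05 log steps; transpinnal 0.6 ms pulses, 100 Hz, 0.2 s). Comparison is against a saline-treated, flumazenil-injected control group.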

[8] = target: GABA A receptor alpha-3/beta-2/gamma-2 (Rattus norvegicus) (UniProt P18508+P20236+P63138); experiment: In vitro efficacy as change in chloride current against GABA-A alpha-3-beta-2-gamma-2 subunit expression; type: functional

SMILES: COc1ccccc1-c1ncn2c1c(=O)n(C(C)C)c1ccccc12
- Ki [1]: > 10000 nM

SMILES: COc1ccc(-c2ncn3c2c(=O)n(C(C)C)c2ccccc23)cc1
- TBPS shift [2]: 0.75
- ED50 [3]: > 30 mg/kg
- ED50 [4]: 12.5 mg/kg
- Ki [1]: 31.7 nM
- ED50 [5]: > 30 mg/kg

SMILES: CC1(C)c2c(-c3ccc(F)cc3)ncn2-c2ccccc2N1C(=O)N1CCCC1
- TBPS shift [2]: 0.6
- ED50 [4]: > 50 mg/kg
- Ki [1]: 12.6 nM

SMILES: Cc1ccc(-c2ncn3c2CN(C(=O)N2CCCC2)c2ccccc2-3)cc1
- TBPS shift [2]: 1.19
- Ki [1]: 1.54 nM

SMILES: CC(C)OC(=O)N1Cc2c(-c3ccc(F)cc3)ncn2-c2ccccc21
- TBPS shift [2]: 0.93
- ED50 [3]: > 30 mg/kg
- ED50 [6]: > 30 mg/kg
- ED50 [4]: 6.3 mg/kg
- Ki [1]: 50.8 nM
- Activity [7]: 0.83
- ED50 [5]: > 30 mg/kg

SMILES: Cc1ccc(-c2ncn3c2C(C)(C)N(C(=O)N2CCCC2)c2ccccc2-3)cc1
- TBPS shift [2]: 1.05
- ED50 [4]: 17.7 mg/kg
- Ki [1]: 35 nM

SMILES: O=C(N1CCCCC1)N1Cc2c(-c3ccccc3)ncn2-c2ccccc21
- TBPS shift [2]: 0.52
- ED50 [3]: 0.5 mg/kg
- ED50 [6]: > 30 mg/kg
- ED50 [4]: 4.5 mg/kg
- Ki [1]: 1.65 nM
- Activity [7]: 0.82
- ED50 [5]: > 30 mg/kg

SMILES: CC1CN(C(=O)N2Cc3c(-c4ccc(F)cc4)ncn3-c3ccccc32)CC(C)N1 (configuration not stated)
- TBPS shift [2]: 0.75
- ED50 [3]: 4 mg/kg
- ED50 [6]: > 30 mg/kg
- ED50 [4]: 1.1 mg/kg
- Ki [1]: 5.85 nM
- Activity [7]: 0.7
- ED50 [5]: > 30 mg/kg

SMILES: CC1CN(C(=O)N2Cc3c(-c4ccc(F)cc4)ncn3-c3cccc(Cl)c32)CC(C)N1C (configuration not stated)
- TBPS shift [2]: 0.62
- ED50 [6]: > 30 mg/kg
- ED50 [4]: 1.8 mg/kg
- Ki [1]: 47.4 nM
- Activity [7]: 0.8

SMILES: O=C(c1cccc(F)c1)N1Cc2c(-c3ccc(F)cc3)ncn2-c2ccccc21
- TBPS shift [2]: 1.06
- ED50 [4]: 1.3 mg/kg
- Ki [1]: 5.91 nM
- Activity [7]: 0.87

SMILES: NC(=O)N1Cc2c(-c3ccc(F)cc3)ncn2-c2ccccc21
- TBPS shift [2]: 0.29
- ED50 [4]: > 50 mg/kg
- Ki [1]: 216 nM

SMILES: O=C(N1CCOCC1)N1Cc2c(-c3ccc(F)cc3)ncn2-c2cccc(Cl)c21
- TBPS shift [2]: 0.44
- ED50 [4]: 3.7 mg/kg
- Ki [1]: 2.97 nM
- Activity [7]: 0.86

SMILES: Cc1cccc2c1n(C(C)C)c(=O)c1c(-c3ccc(F)cc3)ncn12
- TBPS shift [2]: 1.83
- ED50 [4]: 2.6 mg/kg
- Ki [1]: 126 nM
- Cl - current change [8]: 1.7

SMILES: Cc1ccc(-c2ncn3c2c(=O)n(C(C)C)c2ccccc23)cc1
- TBPS shift [2]: 1.09
- ED50 [4]: > 50 mg/kg
- Ki [1]: 174 nM

SMILES: CC1CN(C(=O)N2Cc3c(-c4ccc(F)cc4)ncn3-c3ccc(F)cc32)CC(C)N1 (configuration not stated)
- TBPS shift [2]: 0.72
- ED50 [6]: > 30 mg/kg
- ED50 [4]: 0.5 mg/kg
- Ki [1]: 2.49 nM

SMILES: CN(C)C(=O)N1Cc2c(-c3ccc(F)cc3)ncn2-c2ccccc21
- TBPS shift [2]: 0.53
- ED50 [3]: 11 mg/kg
- ED50 [6]: 4.9 mg/kg
- ED50 [4]: 4.4 mg/kg
- Ki [1]: 2.96 nM
- Activity [7]: 0.87
- ED50 [5]: > 30 mg/kg

SMILES: COc1ccc(-c2ncn3c2c(=O)n(C(C)C)c2c(C)cccc23)cc1
- TBPS shift [2]: 0.92
- ED50 [4]: 3.1 mg/kg
- Ki [1]: 49.7 nM
- Cl - current change [8]: 1.3

SMILES: CC(C)n1c(=O)c2c(-c3ccc(F)cc3)ncn2c2ccc(F)cc21
- TBPS shift [2]: 0.8
- ED50 [4]: > 50 mg/kg
- Ki [1]: 59.4 nM

SMILES: CC1CN(C(=O)N2Cc3c(-c4ccc(F)cc4)ncn3-c3ccc(F)cc32)CC(C)N1C (configuration not stated)
- TBPS shift [2]: 0.64
- ED50 [4]: 1.3 mg/kg
- Activity [7]: 0.59

SMILES: CC(C)n1c(=O)c2c(-c3ccccc3)ncn2c2ccc(F)cc21
- TBPS shift [2]: 0.77
- ED50 [4]: > 50 mg/kg
- Ki [1]: 39.6 nM

SMILES: CC(C)(C)NC(=O)N1Cc2c(-c3ccc(F)cc3)ncn2-c2ccccc21
- TBPS shift [2]: 1.02
- ED50 [4]: > 50 mg/kg
- Ki [1]: 283 nM

SMILES: Cc1ccc(-c2ncn3c2C(C)(C)N(C(=O)N(C)C)c2ccccc2-3)cc1
- TBPS shift [2]: 0.71
- ED50 [4]: > 50 mg/kg
- Ki [1]: 334 nM

SMILES: CCNC(=O)N1Cc2c(-c3ccc(F)cc3)ncn2-c2ccccc21
- TBPS shift [2]: 0.42
- ED50 [4]: > 50 mg/kg
- Ki [1]: 48.6 nM

SMILES: CC(C)n1c(=O)c2c(-c3ccc(C(F)(F)F)cc3)ncn2c2ccccc21
- TBPS shift [2]: 0.36
- Ki [1]: > 10000 nM
- Cl - current change [8]: 0.36

SMILES: COC(=O)N1Cc2c(-c3ccc(F)cc3)ncn2-c2ccccc21
- TBPS shift [2]: 0.53
- ED50 [4]: > 50 mg/kg
- Ki [1]: 47.2 nM

SMILES: CN(C)C(=O)N1Cc2c(-c3ccccc3)ncn2-c2ccccc21
- TBPS shift [2]: 0.4
- Ki [1]: 3.41 nM

SMILES: CC1CN(C(=O)N2Cc3c(-c4ccc(F)cc4)ncn3-c3cccc(Cl)c32)CC(C)N1 (configuration not stated)
- TBPS shift [2]: 0.31
- ED50 [6]: > 30 mg/kg
- ED50 [4]: 1.8 mg/kg
- Ki [1]: 33.4 nM

SMILES: CC(C)n1c(=O)c2c(-c3ccccc3)ncn2c2ccccc21
- TBPS shift [2]: 0.31
- ED50 [4]: > 50 mg/kg
- Ki [1]: 38.5 nM

SMILES: CN(C)C(=O)N1c2ccccc2-n2cnc(-c3ccc(F)cc3)c2C1(C)C
- TBPS shift [2]: 0.49
- ED50 [4]: > 50 mg/kg
- Ki [1]: 163 nM

SMILES: O=C(N1CCOCC1)N1Cc2c(-c3ccc(F)cc3)ncn2-c2ccc(Cl)cc21
- TBPS shift [2]: 1.05
- ED50 [3]: 11 mg/kg
- ED50 [6]: > 30 mg/kg
- ED50 [4]: 0.76 mg/kg
- Ki [1]: 15.2 nM
- Activity [7]: 0.62
- ED50 [5]: 27 mg/kg

SMILES: CN(C)C(=O)N1c2ccccc2-n2cnc(-c3ccccc3)c2C1(C)C
- TBPS shift [2]: 0.45
- Ki [1]: 478 nM

SMILES: CN1C(=O)CN=C(c2ccccc2)c2cc(Cl)ccc21 [DIAZEPAM]
- ED50 [3]: 0.54 mg/kg
- ED50 [4]: 0.5 mg/kg
- Activity [7]: 18.2
- ED50 [5]: 0.86 mg/kg

SMILES: COc1ccc(-c2ncn3c2CN(C(=O)N2CC(C)NC(C)C2)c2ccccc2-3)cc1 (configuration not stated)
- TBPS shift [2]: 0.31
- ED50 [6]: > 30 mg/kg
- ED50 [4]: 0.8 mg/kg
- Ki [1]: 1.39 nM
- Activity [7]: 0.47

SMILES: O=C(c1ccc(F)cc1)N1Cc2c(-c3ccc(F)cc3)ncn2-c2ccccc21
- TBPS shift [2]: 0.82
- ED50 [4]: 29.7 mg/kg
- Ki [1]: 20.5 nM

SMILES: O=C(N1CCOCC1)N1Cc2c(-c3ccc(F)cc3)ncn2-c2ccccc21
- TBPS shift [2]: 0.54
- ED50 [4]: 0.3 mg/kg
- Ki [1]: 1.61 nM
- Activity [7]: 0.67

SMILES: CC(C)n1c(=O)c2c(-c3ccc(Cl)cc3)ncn2c2ccccc21
- TBPS shift [2]: 0.74
- ED50 [4]: > 50 mg/kg

SMILES: O=C(N1CCOCC1)N1Cc2c(-c3ccc(F)cc3)ncn2-c2ccc(F)cc21
- TBPS shift [2]: 0.7
- ED50 [3]: 5 mg/kg
- ED50 [6]: > 30 mg/kg
- ED50 [4]: 0.14 mg/kg
- Ki [1]: 2.16 nM
- Activity [7]: 0.7
- ED50 [5]: 17 mg/kg

SMILES: CC1CN(C(=O)N2Cc3c(-c4ccc(F)cc4)ncn3-c3ccccc32)CC(C)N1C (configuration not stated)
- TBPS shift [2]: 0.31
- ED50 [6]: > 30 mg/kg
- ED50 [4]: 13 mg/kg
- Ki [1]: 13.2 nM
- Activity [7]: 0.8

SMILES: Cc1ccc(-c2ncn3c2CN(C(=O)N(C)C)c2ccccc2-3)cc1
- ED50 [4]: 4.4 mg/kg
- Ki [1]: 11.1 nM
- Activity [7]: 0.87

SMILES: O=C(N1CCCC1)N1Cc2c(-c3ccc(F)cc3)ncn2-c2ccccc21
- TBPS shift [2]: 0.64
- ED50 [3]: 0.34 mg/kg
- ED50 [6]: > 30 mg/kg
- ED50 [4]: 14.8 mg/kg
- Ki [1]: 0.97 nM
- Activity [7]: 0.88
- ED50 [5]: > 30 mg/kg

SMILES: COc1ccc(-c2ncn3c2c(=O)n(C(C)C)c2cc(F)ccc23)cc1
- TBPS shift [2]: 0.97
- ED50 [4]: > 50 mg/kg
- Ki [1]: 81.5 nM

SMILES: O=C(c1ccccc1F)N1Cc2c(-c3ccc(F)cc3)ncn2-c2ccccc21
- TBPS shift [2]: 0.84
- Ki [1]: 42.4 nM

SMILES: CC(C)n1c(=O)c2c(-c3cccc(F)c3)ncn2c2ccccc21
- TBPS shift [2]: 0.31
- ED50 [4]: > 50 mg/kg
- Ki [1]: 480 nM

SMILES: O=C(N1CCCC1)N1Cc2c(-c3ccccc3)ncn2-c2ccccc21
- TBPS shift [2]: 0.69
